Measured values published in ChEMBL document CHEMBL4825663 (J Med Chem, 2021).
The source made the active and inactive calls. The rule behind the calls is not given here.

Assays:
[1] = target: ATP-dependent translocase ABCB1 (Homo sapiens, UniProt P08183); experiment: Inhibition of paclitaxel stimulated- P-gp ATPase activity (unknown origin)
[2] = target: T1, Solute carrier organic anion transporter family member 1B3 (Homo sapiens, UniProt Q9NPD5); experiment: Inhibition of human OATP1B3 assessed as reduction in intracellular probe substrate accumulation upto 100 uM by microplate scintillation counter analysis relative to control; type: cell-based
T1 sequence (Q9NPD5 whole entry): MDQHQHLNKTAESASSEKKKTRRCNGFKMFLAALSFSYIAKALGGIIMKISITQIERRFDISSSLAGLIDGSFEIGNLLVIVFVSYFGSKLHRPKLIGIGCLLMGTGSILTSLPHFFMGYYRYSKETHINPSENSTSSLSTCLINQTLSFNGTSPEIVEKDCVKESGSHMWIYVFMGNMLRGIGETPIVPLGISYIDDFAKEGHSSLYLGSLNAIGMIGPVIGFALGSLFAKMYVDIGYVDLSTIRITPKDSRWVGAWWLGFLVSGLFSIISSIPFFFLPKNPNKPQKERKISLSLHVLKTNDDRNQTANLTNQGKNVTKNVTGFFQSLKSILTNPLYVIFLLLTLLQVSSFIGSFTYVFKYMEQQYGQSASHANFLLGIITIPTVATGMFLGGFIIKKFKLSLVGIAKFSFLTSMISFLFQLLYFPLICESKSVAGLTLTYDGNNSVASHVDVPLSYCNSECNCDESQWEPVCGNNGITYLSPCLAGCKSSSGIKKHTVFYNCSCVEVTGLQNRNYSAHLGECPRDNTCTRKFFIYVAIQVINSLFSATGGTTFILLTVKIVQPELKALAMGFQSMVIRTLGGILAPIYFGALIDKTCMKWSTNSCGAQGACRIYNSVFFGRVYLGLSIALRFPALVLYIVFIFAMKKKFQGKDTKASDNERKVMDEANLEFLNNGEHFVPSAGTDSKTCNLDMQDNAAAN
Outline: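 Cellular uptake-inhibition assays used Chinese hamster ovary, HEK293 or MDCKII cells stably expressing the respective human SLC transporter, run alongside the corresponding control cells. Inhibitor was tested at concentrations up to 100 μM.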

[3] = Half life in Beagle dog at 3 mg/kg, iv measured upto 48 hrs by LC-MS/MS analysis; type: ADME, organism-based, Canis lupus familiaris; details: in vivo
Outline: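 Plasma pharmacokinetics in male Sprague-Dawley rats and male Beagle dogs (n = 3 per species), each given a single dose by IV at 3 mg/kg and by PO at 10 mg/kg. Cmax, Tmax, T1/2 and AUClast were derived for each route. F (%) was calculated from the PO and IV AUClast.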

[4] = AUClast in Beagle dog at 10 mg/kg, po measured upto 48 hrs by LC-MS/MS analysis; type: ADME, organism-based, Canis lupus familiaris; design: route oral, dose 10 mg/kg, time <=48; details: in vivo
Outline: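 Single dose in male Sprague-Dawley rats and male Beagle dogs (n = 3 per species), given 3 mg/kg IV or 10 mg/kg PO. Plasma was sampled to derive Cmax, Tmax, T1/2 and AUClast by each route. Oral bioavailability (F) was calculated from the PO and IV AUClast.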

[5] = target: T2, Cytochrome P450 2B6 (Homo sapiens, UniProt P20813); experiment: Drug metabolism assessed as human CYP2B6-mediated metabolism; type: ADME; details: recombinant enzyme
T2 sequence (P20813 whole entry): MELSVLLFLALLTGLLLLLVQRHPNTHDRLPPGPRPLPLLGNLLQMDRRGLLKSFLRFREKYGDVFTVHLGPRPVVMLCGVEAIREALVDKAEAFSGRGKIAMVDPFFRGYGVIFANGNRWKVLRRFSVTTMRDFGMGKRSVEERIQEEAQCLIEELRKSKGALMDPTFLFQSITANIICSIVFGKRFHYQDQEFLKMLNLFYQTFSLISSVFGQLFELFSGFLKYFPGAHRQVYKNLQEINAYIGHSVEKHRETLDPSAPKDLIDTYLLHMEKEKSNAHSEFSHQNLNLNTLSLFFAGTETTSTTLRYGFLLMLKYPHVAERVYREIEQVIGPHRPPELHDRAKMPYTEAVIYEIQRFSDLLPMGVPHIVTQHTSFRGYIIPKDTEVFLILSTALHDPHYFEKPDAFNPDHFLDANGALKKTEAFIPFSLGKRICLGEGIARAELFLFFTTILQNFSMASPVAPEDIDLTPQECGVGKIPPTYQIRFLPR

[6] = Drug distribution in Sprague-Dawley rat brain; type: ADME, tissue-based; details: in vivo
[7] = Drug distribution in Sprague-Dawley rat spinal cord; type: ADME, tissue-based; details: in vivo
[8] = Cmax in Sprague-Dawley rat at 20 mg/kg, po measured upto 24 hrs in presence of 10 mg/kg encequidar by LC-MS/MS analysis; type: ADME, organism-based; design: route oral, dose 20 mg/kg, time <=24; details: in vivo
[9] = Tmax in Sprague-Dawley rat at 20 mg/kg, po measured upto 24 hrs by LC-MS/MS analysis; type: ADME, organism-based; details: in vivo
[10] = Drug absorption in fed Beagle dog plasma at 6 mg/kg, po measured upto 24 hrs in presence of 3 mg/kg encequidar by LC-MS/MS analysis; type: ADME, organism-based, Canis lupus familiaris; details: in vivo
[11] = Drug distribution in BALB/c mouse kidney at 20 mg/kg, po measured upto 24 hrs in presence of 10 mg/kg encequidar by LC-MS/MS analysis; type: ADME, organism-based; details: in vivo
[12] = Drug excretion in dog bile at 6 mg/kg, po in presence of 3 mg/kg encequidar; type: ADME, organism-based, Canis lupus familiaris; details: in vivo
[13] = test system: NCI-H460; experiment: Antitumor activity against human NCI-H460 cells xenografted in athymic nude mouse assessed as median tumor growth delay at 24 mg/kg, iv administered every other day for 4 doses and monitored for 48 days; type: functional; details: time 48 day
Outline: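 Female athymic NCr-nu mice carried subcutaneous NCI-H460 xenografts. […] Tumor weights and body weights were followed for 48 days after implantation. Read-out was median tumor growth delay.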

[14] = test system: NCI-H460; experiment: Antitumor activity against human NCI-H460 cells xenografted in athymic nude mouse assessed as median tumor growth delay at 50 mg/kg, po administered every other day for 4 doses in presence of 20 mg/kg encequidar and monitored for 48 days; type: functional; details: time 48 day
Outline: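 Female athymic NCr-nu mice bearing subcutaneous NCI-H460 human lung tumor xenografts. Paclitaxel (30, 40 or 50 mg/kg) and the P-gp inhibitor (12, 16 or 20 mg/kg; ratio 2.5:1) given together as one oral gavage solution every other day for four doses. IV paclitaxel (18 and 24 mg/kg) on the same schedule for comparison. Tumor weights and body weights followed for 48 days after implantation. Read-out: median tumor growth delay.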

[15] = test system: SK-OV-3; experiment: Antitumor activity against human SK-OV-3 cells xenografted in athymic nude mouse assessed as tumor growth inhibition in presence of encequidar; type: functional

Sequence of ATP-dependent translocase ABCB1 (P08183 whole entry): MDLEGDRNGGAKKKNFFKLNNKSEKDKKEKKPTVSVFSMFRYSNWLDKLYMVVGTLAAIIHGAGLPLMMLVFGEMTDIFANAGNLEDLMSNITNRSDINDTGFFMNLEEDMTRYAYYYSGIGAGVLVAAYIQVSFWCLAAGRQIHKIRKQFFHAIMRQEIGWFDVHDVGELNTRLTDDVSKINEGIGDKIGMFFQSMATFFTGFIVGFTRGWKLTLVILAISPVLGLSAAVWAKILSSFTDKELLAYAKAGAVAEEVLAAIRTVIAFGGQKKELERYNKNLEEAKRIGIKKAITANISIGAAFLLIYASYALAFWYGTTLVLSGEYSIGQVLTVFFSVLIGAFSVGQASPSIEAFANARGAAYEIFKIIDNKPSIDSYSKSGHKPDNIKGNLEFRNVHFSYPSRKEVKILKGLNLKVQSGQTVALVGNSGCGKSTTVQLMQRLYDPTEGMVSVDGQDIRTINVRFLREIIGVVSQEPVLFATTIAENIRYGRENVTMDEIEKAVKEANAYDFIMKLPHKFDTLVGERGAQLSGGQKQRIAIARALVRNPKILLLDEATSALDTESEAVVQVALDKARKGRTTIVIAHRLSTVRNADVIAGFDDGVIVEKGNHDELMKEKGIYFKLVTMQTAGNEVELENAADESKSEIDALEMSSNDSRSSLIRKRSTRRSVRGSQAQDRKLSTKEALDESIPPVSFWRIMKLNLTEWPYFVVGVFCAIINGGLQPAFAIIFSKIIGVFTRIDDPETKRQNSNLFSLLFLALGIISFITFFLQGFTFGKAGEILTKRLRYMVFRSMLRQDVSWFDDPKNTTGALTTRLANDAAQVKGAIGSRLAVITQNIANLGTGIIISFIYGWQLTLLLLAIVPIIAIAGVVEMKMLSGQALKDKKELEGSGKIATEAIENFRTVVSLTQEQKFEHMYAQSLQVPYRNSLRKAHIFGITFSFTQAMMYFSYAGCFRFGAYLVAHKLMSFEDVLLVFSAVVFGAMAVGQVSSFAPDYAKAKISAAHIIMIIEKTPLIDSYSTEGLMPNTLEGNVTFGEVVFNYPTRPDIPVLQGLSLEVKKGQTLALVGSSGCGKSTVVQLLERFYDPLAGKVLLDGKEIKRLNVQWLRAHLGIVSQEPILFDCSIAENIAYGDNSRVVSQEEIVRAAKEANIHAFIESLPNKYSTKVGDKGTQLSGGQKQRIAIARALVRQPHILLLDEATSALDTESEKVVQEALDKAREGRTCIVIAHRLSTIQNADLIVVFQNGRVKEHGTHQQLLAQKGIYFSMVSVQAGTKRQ

IC50 [1] [nM]	inhibition (INH) [2] [%]	half-life [3] [h]	AUC(0-t) at 48 h [4] [ng·h/mL]	Drug metabolism [5]	Drug uptake [6]	Drug uptake [7]	SMILES	Cmax [8] [ng/mL]	Tmax [9] [h]	Drug absorption [10]	Drug uptake [11]	Drug excretion [12]	Time [13] [days]	Time [14] [days]	Activity [15]
0.6	< 50	16.9	724	Metabolite_Notdetected	Not Active	Not Active	COc1cc2c(cc1OC)CN(CCc1ccc(-n3nnc(-c4cc(OC)c(OC)cc4NC(=O)c4cc(=O)c5ccccc5o4)n3)cc1)CC2	–	–	–	–	–	–	–	–
–	–	–	–	–	–	–	CC(=O)O[C@H]1C(=O)[C@@]2(C)[C@H]([C@H](OC(=O)c3ccccc3)[C@]3(O)C[C@H](OC(=O)[C@H](O)[C@@H](NC(=O)c4ccccc4)c4ccccc4)C(C)=C1C3(C)C)[C@]1(OC(C)=O)CO[C@@H]1C[C@@H]2O [PACLITAXEL]	1250	0.9	Not Active	Active	Metabolite_Detected	16.3	12.7	Active
